Activity calls are given as the source filed them. The rule behind the calls is not given here.
Columns and labels:
[1] = test system: Nucleic Acid; assay: Binding constant for DNA by ethidium bromide displacement; type: nucleic-acid assay
[2] = test system: L1210; assay: In vitro concentration required to inhibit the growth of L1210 cells in culture by 50% following a 48 hr exposure.; type: functional; details: Mus musculus, L1210, 48 h; read-out: ID50 (the source's name)
[3] = organism: Mus musculus; assay: Percentage increase in life span of drug-treated tumor bearing controls was determined; type: functional
In short: (§1)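 Survival of drug-treated mice bearing ip-inoculated leukemia was compared with untreated tumor-bearing controls. The result is expressed as percentage increase in life span (ILS), and a value above 20% was taken as statistically significant.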

[4] = test system: P388; assay: Dose of drug given intraperitoneally on days 1, 5, and 9 that provides the highest ILS value in mice bearing 10E6 ip inoculated P388 leukemia cells in vivo
[5] = organism: Mus musculus; assay: Percentage increase in life span of drug-treated tumor bearing controls was determined no. in parentheses are the animals (out of a group of 6) that survived indefinitely; type: functional; in short: as §1
[6] = test system: Mus musculus; assay: Dose of drug given intraperitoneally on days 1, 5, and 9 that provides the highest ILS value in mice bearing 10E6 ip inoculated P388 leukemia cells in vivo
[7] = test system: L1210; assay: Dose of drug given intraperitoneally on a qd 1-5 schedule that provides the highest ILS value in mice bearing 10E6 ip inoculated L1210 leukemia cells; type: functional, Mus musculus
In short: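 Mice inoculated ip with 10⁶ L1210 leukemia cells; drug given ip daily on days 1-5 (qd 1-5). Optimal dose, in mg/kg/day, is the dose giving the highest increase in life span (ILS).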

[8] = Dissociation constant in aqueous DMF.; type: physicochemical
In short: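 pKa obtained by UV spectroscopy in 20% aqueous DMF.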

[9] = organism: Mus musculus; assay: Percentage increase in life span of drug-treated tumor bearing controls was determined; IN- Inactive at the highest dose tested; type: functional, organism-based
[10] = organism: Mus musculus; assay: Percentage increase in life span of drug-treated tumor bearing controls was determined no. in parentheses =no. of animals out of a 6 group that survived indefinitely; type: functional; in short: as §1
[11] = test system: L1210; assay: Potency against L1210 leukemia cells in culture in vitro according to the NCI protocols Nanomolar concentration required to inhibit the growth of L1210 cells in culture by 50% following a 48 hr exposure; type: functional; details: Mus musculus, L1210, 48 h; read-out: ID50 (the source's name)
In short: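 L1210 leukaemia cells were grown in culture and exposed to drug for 48 h. The value is the drug concentration giving 50% growth inhibition, expressed in nanomolar.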

Row | Compound | Log K [1] | IC50 [2] [µM] | ILS [3] [%] | OD [4] [mg/kg] | OD [7] [mg/kg] | also measured
1 | CCCCCCCS(=O)(=O)Nc1ccc(Nc2c3ccccc3nc3ccccc23)c(NC)c1 | 6.44 | 0.397 | 47 | 45 | – | –
2 | CNc1cc(NS(C)(=O)=O)ccc1Nc1c2ccccc2nc2ccccc12 | 6.42 | 0.071 | – | – | – | ILS [5]: 152%; OD [6]: 13.3 mg/kg
3 | CCCCCCCCS(=O)(=O)Nc1ccc(Nc2c3ccccc3nc3ccccc23)c(NC)c1 | 6.51 | 0.217 | 42 | 30 | – | –
4 | CCCCCCCNc1cc(NS(C)(=O)=O)ccc1Nc1c2ccccc2nc2ccccc12 | 6.54 | 0.181 | – | 45 | – | –
5 | CCCCNc1cc(NS(C)(=O)=O)ccc1Nc1c2ccccc2nc2ccccc12 | 6.36 | 0.185 | – | 45 | – | –
6 | CCNc1cc(NS(C)(=O)=O)ccc1Nc1c2ccccc2nc2ccccc12 | 6.54 | 0.229 | 69 | 45 | – | –
7 | CCCCCCS(=O)(=O)Nc1ccc(Nc2c3ccccc3nc3ccccc23)c(NC)c1 | 6.41 | 0.443 | 36 | 100 | – | –
8 | CS(=O)(=O)Nc1ccc(Nc2c3ccccc3nc3ccccc23)c(NC2CCCCC2)c1 | 6.3 | 0.47 | – | 45 | – | –
9 | CS(=O)(=O)Nc1ccc(Nc2c3ccccc3nc3ccccc23)c(N)c1 | 6.28 | 1.2 | 106 | – | 45 | –
10 | CCCNc1cc(NS(C)(=O)=O)ccc1Nc1c2ccccc2nc2ccccc12 | 6.57 | 0.286 | – | 66 | – | –
11 | CS(=O)(=O)Nc1ccc(Nc2c3ccccc3nc3ccccc23)cc1 | – | 0.035 | 107 | – | 45 | –
12 | CCS(=O)(=O)Nc1ccc(Nc2c3ccccc3nc3ccccc23)c(NC)c1 | 6.62 | 0.043 | 99 | 13.3 | – | –
13 | CCOc1cc(NS(C)(=O)=O)ccc1Nc1c2ccccc2nc2ccccc12 | 5.68 | 0.6 | 29 | – | 250 | pKa [8]: 7.55
14 | CS(=O)(=O)Nc1ccc(Nc2c3ccccc3nc3ccccc23)c([N+](=O)[O-])c1 | 5.61 | 9 | – | – | >500 | ILS [9]: inactive
15 | CS(=O)(=O)Nc1ccc(Nc2c3ccccc3nc3ccccc23)c(OCCO)c1 | 5.91 | > 1.7 | 67 | – | 62.5 | pKa [8]: 7.53
16 | CC(C)Oc1cc(NS(C)(=O)=O)ccc1N=c1c2ccccc2[nH]c2ccccc12 | 5.17 | > 1.7 | – | – | >500 | pKa [8]: 7.51
17 | CCCCS(=O)(=O)Nc1ccc(Nc2c3ccccc3nc3ccccc23)c(NC)c1 | 6.66 | 0.102 | 67 | 45 | – | –
18 | CS(=O)(=O)Nc1ccc(Nc2c3ccccc3nc3ccccc23)c(O)c1 | 5.53 | 4 | 88 | – | 25 | pKa [8]: 7.56

Row | Compound | Log K [1] | IC50 [2] [µM] | ILS [3] [%] | OD [4] [mg/kg] | OD [7] [mg/kg] | also measured
19 | CCCCCS(=O)(=O)Nc1ccc(Nc2c3ccccc3nc3ccccc23)c(NC)c1 | 6.58 | 0.144 | 61 | 20 | – | –
20 | CS(=O)(=O)Nc1ccc(Nc2c3ccccc3nc3ccccc23)c(N2CCOCC2)c1 | 5.26 | > 1.6 | – | 100 | – | –
21 | CS(=O)(=O)Nc1ccc(Nc2c3ccccc3nc3ccccc23)c(N2CCCCC2)c1 | 5.69 | > 1.6 | – | 100 | – | –
22 | COc1cc(NS(C)(=O)=O)ccc1Nc1c2ccccc2nc2ccccc12 [AMSACRINE] | 5.57 | – | 114 | – | 6.7 | –
23 | CN(CCO)c1cc(NS(C)(=O)=O)ccc1Nc1c2ccccc2nc2ccccc12 | 5.52 | 1.4 | – | 100 | – | ILS [10]: 100%
24 | CS(=O)(=O)Nc1ccc(Nc2c3ccccc3nc3ccccc23)c(Cl)c1 | 5.45 | 1.3 | – | – | >500 | –
25 | CC(=O)NNc1cc(NS(C)(=O)=O)ccc1Nc1c2ccccc2nc2ccccc12 | 5.89 | > 1.5 | – | – | – | –
26 | CCCCCNc1cc(NS(C)(=O)=O)ccc1Nc1c2ccccc2nc2ccccc12 | 6.42 | – | – | 30 | – | IC50 [11]: 0.117 µM
27 | CN(C)c1cc(NS(C)(=O)=O)ccc1Nc1c2ccccc2nc2ccccc12 | – | – | – | 166 | – | ILS [10]: 210%
28 | CCN(CC)c1cc(NS(C)(=O)=O)ccc1Nc1c2ccccc2nc2ccccc12 | 5.35 | 4.6 | – | 100 | – | –
29 | Cc1cc(NS(C)(=O)=O)ccc1Nc1c2ccccc2nc2ccccc12 | 5.74 | 0.12 | 106 | – | 97 | –
30 | CS(=O)(=O)Nc1ccc(Nc2c3ccccc3nc3ccccc23)c(N2CCCC2)c1 | 5.49 | 1.3 | – | 45 | – | –
31 | CS(=O)(=O)Nc1ccc(Nc2c3ccccc3nc3ccccc23)c(NCCO)c1 | 6.49 | 0.086 | 89 | 45 | – | –
32 | CCCCCCNc1cc(NS(C)(=O)=O)ccc1Nc1c2ccccc2nc2ccccc12 | 6.36 | 0.136 | – | 60 | – | –
33 | CCCS(=O)(=O)Nc1ccc(Nc2c3ccccc3nc3ccccc23)c(NC)c1 | 6.61 | 0.086 | 73 | 20 | – | –
34 | CS(=O)(=O)Nc1ccc(Nc2c3ccccc3nc3ccccc23)c(F)c1 | 5.65 | 0.8 | – | – | >500 | pKa [8]: 6.62
35 | CS(=O)(=O)Nc1ccc(Nc2c3ccccc3nc3ccccc23)c(NCC(O)CO)c1 (stereo unspecified) | 6.71 | 0.219 | 84 | 45 | – | –
